{
  "source": "ChEMBL document CHEMBL1153564",
  "about": "(Antimicrob Agents Chemother, 2008)",
  "key": {"Candida albicans [1]": {"test_system": "Candida albicans", "experiment": "Antifungal activity against Candida albicans K-1 infected in neutropenic ICR/Swiss mouse candidiasis model assessed as dose required to maintain […] of 3.81 +/- 0.33 log10CFU per kidney administered intraperitoneally every 24 hrs up to 4 days measured per 24 hrs", "format": "functional", "method_in_brief": "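Neutropenic mice (cyclophosphamide sc 150 mg/kg day −4, 100 mg/kg day −1 and day +2) infected iv via tail vein, 2 h before therapy. Drug given ip in 0.2 ml, diluted from DMSO stock in 0.9% NaCl, q24h for 4 days over five dose levels (0.078–20 mg/kg/24 h), 3 mice per regimen. Kidney CFU on SDA. Static dose taken from a sigmoid Emax (Hill) fit.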"}, "Nakaseomyces glabratus [2]": {"test_system": "Nakaseomyces glabratus", "experiment": "Antifungal activity against Candida glabrata 513 infected in neutropenic ICR/Swiss mouse candidiasis model assessed as dose required to maintain […] burden of 1.83 +/- 0.54 log10CFU per kidney administered intraperitoneally every 24 hrs up to 4 days measured per 24 hrs", "format": "functional"}, "Candida albicans [3]": {"test_system": "Candida albicans", "experiment": "Antifungal activity against Candida albicans K-1 infected in neutropenic ICR/Swiss mouse candidiasis model assessed as suppression of fungal regrowth at 20 mg/kg, ip administered 2 hrs postinfection as single dose by time-kill assay", "format": "functional, organism-based", "parameters": "dose 20 mg/kg", "method_in_brief": "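Single ip dose (20, 5 or 1.25 mg/kg) given 2 h after iv infection of neutropenic mice with K-1. Three treated and three control mice were sampled at intervals over 96 h for kidney CFU. PAFE is the time for treated burden to rise 1 log10 after serum levels fall below MIC, minus the same time in controls. Free drug was taken as 1%.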"}, "Nakaseomyces glabratus [4]": {"test_system": "Nakaseomyces glabratus", "experiment": "Antifungal activity against Candida glabrata 5376 infected in neutropenic ICR/Swiss mouse candidiasis model assessed as prolongation of fungal growth suppression at 5 mg/kg, ip administered 2 hrs postinfection as single dose by time-kill assay", "format": "functional", "conditions": "route intraperitoneal", "method_in_brief": "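Neutropenic mice were infected i.v. and 2 h later given a single i.p. dose (1.25, 5 or 20 mg/kg). Groups of three treated and three control mice were killed at intervals over 96 h, and kidney CFU were counted on SDA (limit 100 CFU/ml). The post-antifungal effect is t − c: the time for a 1 log10 CFU/kidney increase once serum levels fall below the MIC in treated mice, minus the same time in controls.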"}, "Candida albicans [5]": {"test_system": "Candida albicans", "experiment": "Antifungal activity against Candida albicans K-1 infected in neutropenic ICR/Swiss mouse candidiasis model assessed as dose required to maintain […] of 3.90 +/- 0.15 log10CFU per kidney administered intraperitoneally every 16 hrs up to 4 days measured per 96 hrs", "format": "functional", "method_in_brief": "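Neutropenic mice were infected iv with C. albicans K-1 2 h before therapy. Total doses of 1.25, 5, 20, 80 and 320 mg/kg/96 h were split into 1, 2, 4 or 6 ip doses (q96h, q48h, q24h, q16h), three mice per regimen. Effect is the log10 CFU/kidney relative to untreated controls at 96 h. Static and 1-log doses were taken from a Hill model fit.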"}, "Candida albicans [6]": {"test_system": "Candida albicans", "experiment": "Antifungal activity against Candida albicans 580 infected in neutropenic ICR/Swiss mouse candidiasis model assessed as dose required for 1-log10 reduction in […] per kidney administered intraperitoneally every 24 hrs up to 4 days measured per 24 hrs", "format": "functional", "method_in_brief": "(§1)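 Neutropenic mice (cyclophosphamide sc on days −4, −1 and +2) were infected iv 2 h before therapy. Five total doses from 0.078 to 20 mg/kg/24 h were given ip q24h for 4 days, three mice per regimen. Kidney CFU were measured at the end of therapy. Static and 1-log-kill doses were derived from a Hill sigmoid dose-effect fit.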"}, "Nakaseomyces glabratus [7]": {"test_system": "Nakaseomyces glabratus", "experiment": "Antifungal activity against Candida glabrata 33609 infected in neutropenic ICR/Swiss mouse candidiasis model assessed as dose required for 1-log10 reduction in […] per kidney administered intraperitoneally every 24 hrs up to 4 days measured per 24 hrs", "format": "functional", "method_in_brief": "as §1"}, "Nakaseomyces glabratus [8]": {"test_system": "Nakaseomyces glabratus", "experiment": "Antifungal activity against Candida glabrata 5376 infected in neutropenic ICR/Swiss mouse candidiasis model assessed as dose required for 1-log10 reduction in […] per kidney administered intraperitoneally every 24 hrs up to 4 days measured per 24 hrs", "format": "functional", "method_in_brief": "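Neutropenic mouse disseminated candidiasis, with i.p. therapy starting 2 h after i.v. infection. Five total doses of 0.078–20 mg/kg/24 h were given q24h for 4 days, three mice per dose. Kidney CFU were counted at the end and compared with untreated controls. The dose giving a 1 log10 CFU/kidney reduction was derived from the sigmoid Hill dose–effect model.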"}, "Nakaseomyces glabratus [9]": {"test_system": "Nakaseomyces glabratus", "experiment": "Antifungal activity against Candida glabrata 570 assessed as partial growth inhibition after 24 hrs by CLSI end point method", "format": "functional", "conditions": "Nakaseomyces glabratus, 570, 24 h", "method_in_brief": "(§2)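 Two end points were read against the drug-free control well: partial growth inhibition (the CLSI end point) and complete inhibition. Run in duplicate on four separate occasions; the value is the mean. Drug stock was made in DMSO and diluted in 0.9% NaCl.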"}, "Nakaseomyces glabratus [10]": {"test_system": "Nakaseomyces glabratus", "experiment": "Antifungal activity against Candida glabrata 5376 assessed as partial growth inhibition after 24 hrs by CLSI end point method", "format": "functional", "conditions": "Nakaseomyces glabratus, 5376, 24 h", "method_in_brief": "as §2"}, "Candida tropicalis": {"test_system": "Candida tropicalis", "experiment": "Antifungal activity against Candida tropicalis 98-234 infected in neutropenic ICR/Swiss mouse candidiasis model assessed as fungal count per kidney administered 2 hrs postinfection measured up to 48 hrs", "format": "functional", "method_in_brief": "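Untreated neutropenic ICR/Swiss female mice infected iv via lateral tail vein (0.1 ml, 6.1 ± 0.51 log10 CFU/ml); kidneys homogenised, serially diluted 1:10 and plated on SDA, counted after 24 h at 35°C; growth in kidneys over 48 h, mean CFU per kidney of three mice, detection limit 100 CFU/ml.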"}, "Nakaseomyces glabratus [11]": {"test_system": "Nakaseomyces glabratus", "experiment": "Antifungal activity against Candida glabrata 35315 infected in neutropenic ICR/Swiss mouse candidiasis model assessed as fungal count per kidney administered 2 hrs postinfection measured up to 48 hrs", "format": "functional", "method_in_brief": "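Female ICR/Swiss mice (23–27 g) made neutropenic with cyclophosphamide s.c. (150 mg/kg day −4, 100 mg/kg day −1, 100 mg/kg day +2). Infected by tail vein with 0.1 ml inoculum (~6.1 log10 CFU/ml). Kidneys of untreated mice were homogenised and plated on SDA for 24 h at 35°C. Growth over 48 h is given as log10 CFU/kidney.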"}, "[12]": {"experiment": "Elimination half life in serum of neutropenic ICR/Swiss mouse candidiasis model at 80 mg/kg, ip by reverse-phase high-pressure liquid chromatography", "format": "ADME, organism-based", "parameters": "dose 80 mg/kg, route intraperitoneal", "conditions": "read-out: beta t1/2 (converted)", "method_in_brief": "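Infected neutropenic ICR/Swiss mice given single ip doses (5, 20 or 80 mg/kg; 0.2 ml); serum from three isoflurane-anaesthetised mice at 1, 4, 8, 12, 24 and 48 h, stored at −80°C, assayed by reverse-phase HPLC with fluorescence detection, loratadine internal standard, linear 10–50,000 ng/ml. Noncompartmental analysis; half-life by nonlinear least squares.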"}, "[13]": {"experiment": "AUC (0 to infinity) in serum of neutropenic ICR/Swiss mouse candidiasis model at 5 mg/kg, ip by reverse-phase high-pressure liquid chromatography", "format": "ADME, organism-based", "parameters": "time infinity, dose 5 mg/kg, route intraperitoneal", "method_in_brief": "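Single ip dose in 0.2 ml to infected neutropenic mice. Serum from groups of three isoflurane-anaesthetised mice at 1, 4, 8, 12, 24 and 48 h, stored −80°C. Drug measured by reverse-phase HPLC with fluorescence detection against loratadine internal standard (calibration 10–50,000 ng/ml). Noncompartmental analysis; AUC by trapezoidal rule.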"}},
  "note": "The source made the active and inactive calls. The calls are words filed in the database; no cut-off is given here. Starred links: 1 amine or outer side, 2 acyl side, 3 side chain; linkers in the order of their positions; H or OH if unused. Positions of bridges follow the written chain, without caps; N, C: chain ends. Non-standard residues stand in square brackets, D forms with d. Residues, ends and D or L forms follow the SMILES beside them. *: point of attachment. pTerphenylCO(4''-OnC5H11) = CCCCCOc1ccc(-c2ccc(-c3ccc(C(=O)*)cc3)cc2)cc1; Orn(4R-OH,5R-OH) = O=C([C@H](C[C@@H](O)[C@@H](O)N[*:3])N[*:1])[*:2]; hTyr(3S-OH,4S-OH) = N[C@H](C(=O)O)[C@H](O)[C@@H](O)c1ccc(O)cc1; Pro(3S-OH,4S-Me) = C[C@H]1CN[C@H](C(=O)O)[C@H]1O; Hyp = O=C(O)[C@@H]1C[C@@H](O)CN1",
  "data": [
    {"smiles": "CCCCCOc1ccc(-c2ccc(-c3ccc(C(=O)N[C@H]4C[C@@H](O)[C@@H](O)NC(=O)[C@@H]5[C@@H](O)[C@@H](C)CN5C(=O)[C@H]([C@@H](C)O)NC(=O)[C@H]([C@H](O)[C@@H](O)c5ccc(O)cc5)NC(=O)[C@@H]5C[C@@H](O)CN5C(=O)[C@H]([C@@H](C)O)NC4=O)cc3)cc2)cc1", "note": "[ANIDULAFUNGIN] ({pTerphenylCO(4''-OnC5H11)}-[Orn(4R-OH,5R-OH)]T[Hyp][hTyr(3S-OH,4S-OH)]T[Pro(3S-OH,4S-Me)]; lactam 1-C)", "values": [
      {"measurement": "Activity", "setting": "Candida albicans [1]", "value": 1.25, "unit": "mg/kg"},
      {"measurement": "Activity", "setting": "Nakaseomyces glabratus [2]", "value": 2.45, "unit": "mg/kg"},
      {"measurement": "Activity", "setting": "Candida albicans [3]", "value": "Active"},
      {"measurement": "Activity", "setting": "Nakaseomyces glabratus [4]", "value": 19, "unit": "h"},
      {"measurement": "Activity", "setting": "Candida albicans [5]", "value": 16.5, "unit": "mg/kg"},
      {"measurement": "Activity", "setting": "Candida albicans [6]", "value": 2.31, "unit": "mg/kg"},
      {"measurement": "Activity", "setting": "Nakaseomyces glabratus [7]", "value": 4.21, "unit": "mg/kg"},
      {"measurement": "Activity", "setting": "Nakaseomyces glabratus [8]", "value": 7.5, "unit": "mg/kg"},
      {"measurement": "MIC", "setting": "Nakaseomyces glabratus [9]", "value": 0.03, "unit": "µg/mL"},
      {"measurement": "MIC", "setting": "Nakaseomyces glabratus [10]", "value": 0.03, "unit": "µg/mL"},
      {"measurement": "log10cfu", "setting": "Candida tropicalis", "value": 3.84},
      {"measurement": "log10cfu", "setting": "Nakaseomyces glabratus [11]", "value": 0.97},
      {"measurement": "half-life", "setting": "[12]", "value": 24, "unit": "h"},
      {"measurement": "AUC(0-inf)", "setting": "[13]", "value": 96000, "unit": "ng·h/mL"}
    ]}
  ]
}
